Test results: ChEMBL document CHEMBL2401625, “Synthesis and evaluation of pharmacological properties of some new xanthone derivatives with piperazine moiety” (Bioorg Med Chem Lett, 2013)
Activity calls are given as the source filed them. The rule behind the calls is not given here.

How the values were obtained:
Mus musculus [1] = experiment: Anticonvulsant activity in CF1 mouse assessed as protection against maximal electroshock-induced seizures at 300 mg/kg, ip after 0.5 hrs; type: functional, organism-based; parameters: dose 300 mg/kg
Summary of the method: (§1)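 Mice given compound i.p. at 30, 100 or 300 mg/kg and tested 0.5 or 4 h after dosing. Seizures were induced by maximal electroshock (MES) or subcutaneous metrazole (ScMet). Prevention of seizures counts as protection. Result is recorded as number of animals protected over number tested.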

Mus musculus [2] = experiment: Anticonvulsant activity in CF1 mouse assessed as protection against maximal electroshock-induced seizures at 100 mg/kg, ip after 0.5 hrs; type: functional, organism-based; parameters: dose 100 mg/kg; summary of the method: as §1
Mus musculus [3] = experiment: Anticonvulsant activity in CF1 mouse assessed as protection against maximal electroshock-induced seizures at 30 mg/kg, ip after 0.5 hrs; type: functional, organism-based; parameters: dose 30 mg/kg; summary of the method: as §1
Mus musculus [4] = experiment: Anticonvulsant activity in CF1 mouse assessed as protection against subcutaneous metrazole-induced seizures at 300 mg/kg, ip after 4 hrs; type: functional, organism-based; parameters: dose 300 mg/kg; summary of the method: as §1
Mus musculus [5] = experiment: Anticonvulsant activity in CF1 mouse assessed as protection against subcutaneous metrazole-induced seizures at 100 mg/kg, ip after 4 hrs; type: functional, organism-based; parameters: dose 100 mg/kg; summary of the method: as §1
Mus musculus [6] = experiment: Anticonvulsant activity in CF1 mouse assessed as protection against subcutaneous metrazole-induced seizures at 30 mg/kg, ip after 4 hrs; type: functional, organism-based; parameters: dose 30 mg/kg; summary of the method: as §1
Mus musculus [7] = experiment: Anticonvulsant activity in CF1 mouse assessed as protection against subcutaneous metrazole-induced seizures at 300 mg/kg, ip after 0.5 hrs; type: functional, organism-based; parameters: dose 300 mg/kg; summary of the method: as §1
Mus musculus [8] = experiment: Anticonvulsant activity in CF1 mouse assessed as protection against subcutaneous metrazole-induced seizures at 100 mg/kg, ip after 0.5 hrs; type: functional, organism-based; parameters: dose 100 mg/kg; summary of the method: as §1
Mus musculus [9] = experiment: Anticonvulsant activity in CF1 mouse assessed as protection against subcutaneous metrazole-induced seizures at 30 mg/kg, ip after 0.5 hrs; type: functional, organism-based; parameters: dose 30 mg/kg; summary of the method: as §1
Mus musculus [10] = experiment: Anticonvulsant activity in CF1 mouse assessed as protection against maximal electroshock-induced seizures at 300 mg/kg, ip after 4 hrs; type: functional, organism-based; parameters: dose 300 mg/kg; summary of the method: as §1
Mus musculus [11] = experiment: Anticonvulsant activity in CF1 mouse assessed as protection against maximal electroshock-induced seizures at 100 mg/kg, ip after 4 hrs; type: functional, organism-based; parameters: dose 100 mg/kg; summary of the method: as §1
Mus musculus [12] = experiment: Anticonvulsant activity in CF1 mouse assessed as protection against maximal electroshock-induced seizures at 30 mg/kg, ip after 4 hrs; type: functional, organism-based; parameters: dose 30 mg/kg; summary of the method: as §1
Mus musculus [13] = experiment: Neurotoxicity in CF1 mouse assessed as minimal motor impairment at 300 mg/kg, ip after 4 hrs by rotorod test; type: toxicity, organism-based; parameters: dose 300 mg/kg, route intraperitoneal; conditions: in vivo
Summary of the method: (§2)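 Rotarod neurotoxicity screen in mice dosed i.p. at 30, 100 or 300 mg/kg, read 0.5 or 4 h after dosing. The animal must stay on a rod rotating at 6 rpm without falling, measured 3 times within 1 min. A fall counts as minimal motor impairment. Result is recorded as impaired animals over animals used.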

Mus musculus [14] = experiment: Neurotoxicity in CF1 mouse assessed as minimal motor impairment at 30 mg/kg, ip after 4 hrs by rotorod test; type: toxicity, organism-based; parameters: dose 30 mg/kg, route intraperitoneal; conditions: in vivo; summary of the method: as §2
Mus musculus [15] = experiment: Neurotoxicity in CF1 mouse assessed as minimal motor impairment at 100 mg/kg, ip after 4 hrs by rotorod test; type: toxicity, organism-based; parameters: dose 100 mg/kg, route intraperitoneal; conditions: in vivo; summary of the method: as §2
Mus musculus [16] = experiment: Neurotoxicity in CF1 mouse assessed as minimal motor impairment at 300 mg/kg, ip after 0.5 hrs by rotorod test; type: toxicity, organism-based; parameters: dose 300 mg/kg, route intraperitoneal; conditions: in vivo; summary of the method: as §2
Mus musculus [17] = experiment: Neurotoxicity in CF1 mouse assessed as minimal motor impairment at 30 mg/kg, ip after 0.5 hrs by rotorod test; type: toxicity, organism-based; parameters: dose 30 mg/kg, route intraperitoneal; conditions: in vivo; summary of the method: as §2
Rattus norvegicus [18] = organism: Rattus norvegicus; experiment: Displacement of [3H]CGP-12177 from beta1-adrenergic receptor in rat cerebral cortex at 50 uM after 60 mins by scintillation counting; type: tissue-based
Rattus norvegicus [19] = experiment: Anticonvulsant activity in Sprague-Dawley rat assessed as protection against maximal electroshock-induced seizures at 30 mg/kg, po after 0.25 hrs; type: functional, organism-based; parameters: dose 30 mg/kg
Summary of the method: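 Rats dosed orally at 30 mg/kg and tested in MES at several time points after dosing. Protection means seizures were prevented. Result is recorded as number of animals protected over number tested.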

[20] = Displacement of [3H]CGP-12177 from beta1-adrenergic receptor in rat cerebral cortex after 60 mins by scintillation counting; type: tissue-based
Summary of the method: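 Radioligand binding on rat brain tissue membranes, run in 96-well format. Ki was calculated by the Cheng–Prusoff equation.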

[21] = biological target: T1, Adrenergic receptor alpha-1 (Rattus norvegicus, UniProt P15823+P23944+P43140); experiment: Displacement of [3H]prazosin from alpha1-adrenergic receptor in rat cerebral cortex after 30 mins by scintillation counting; type: tissue-based
T1 sequence (P15823 whole entry): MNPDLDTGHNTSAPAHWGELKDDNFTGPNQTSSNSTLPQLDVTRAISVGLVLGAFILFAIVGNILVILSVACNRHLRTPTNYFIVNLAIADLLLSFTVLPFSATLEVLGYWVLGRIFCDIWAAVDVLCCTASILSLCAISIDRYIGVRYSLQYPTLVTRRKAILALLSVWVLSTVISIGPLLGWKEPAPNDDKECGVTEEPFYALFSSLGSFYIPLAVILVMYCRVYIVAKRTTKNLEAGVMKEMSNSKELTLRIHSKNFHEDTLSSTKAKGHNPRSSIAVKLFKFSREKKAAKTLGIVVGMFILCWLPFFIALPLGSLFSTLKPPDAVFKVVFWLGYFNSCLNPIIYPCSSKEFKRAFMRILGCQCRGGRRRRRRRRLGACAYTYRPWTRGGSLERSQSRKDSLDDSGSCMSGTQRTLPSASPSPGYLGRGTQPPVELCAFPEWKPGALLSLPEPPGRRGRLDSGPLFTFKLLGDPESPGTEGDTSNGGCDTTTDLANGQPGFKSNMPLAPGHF
T1 sequence (P23944 whole entry): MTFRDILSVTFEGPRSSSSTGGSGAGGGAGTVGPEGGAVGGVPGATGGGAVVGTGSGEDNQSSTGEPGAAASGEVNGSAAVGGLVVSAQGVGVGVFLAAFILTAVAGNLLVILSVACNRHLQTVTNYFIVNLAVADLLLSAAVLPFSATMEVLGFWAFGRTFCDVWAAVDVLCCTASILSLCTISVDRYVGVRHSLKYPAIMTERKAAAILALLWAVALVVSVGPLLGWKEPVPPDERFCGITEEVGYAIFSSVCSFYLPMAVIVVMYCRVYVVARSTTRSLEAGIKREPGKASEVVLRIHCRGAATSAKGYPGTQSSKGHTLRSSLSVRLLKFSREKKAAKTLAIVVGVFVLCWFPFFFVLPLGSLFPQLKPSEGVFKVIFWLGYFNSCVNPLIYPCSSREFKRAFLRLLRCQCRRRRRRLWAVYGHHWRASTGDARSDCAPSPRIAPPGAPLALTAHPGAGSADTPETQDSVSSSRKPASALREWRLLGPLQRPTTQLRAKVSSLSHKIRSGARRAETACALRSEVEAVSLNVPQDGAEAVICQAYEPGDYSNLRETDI
T1 sequence (P43140 whole entry): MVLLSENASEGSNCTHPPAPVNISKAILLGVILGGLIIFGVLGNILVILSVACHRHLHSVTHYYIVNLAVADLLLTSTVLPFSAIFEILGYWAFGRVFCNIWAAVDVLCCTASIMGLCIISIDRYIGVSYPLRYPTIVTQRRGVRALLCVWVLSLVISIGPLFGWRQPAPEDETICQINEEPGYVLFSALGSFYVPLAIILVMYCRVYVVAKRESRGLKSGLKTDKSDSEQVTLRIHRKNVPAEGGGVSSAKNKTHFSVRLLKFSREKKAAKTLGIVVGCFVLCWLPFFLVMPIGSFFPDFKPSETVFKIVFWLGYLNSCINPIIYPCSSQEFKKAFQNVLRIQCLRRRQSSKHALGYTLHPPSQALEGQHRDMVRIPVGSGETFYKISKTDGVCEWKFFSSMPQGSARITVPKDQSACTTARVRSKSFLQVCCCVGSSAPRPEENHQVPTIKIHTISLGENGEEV
Summary of the method: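 Radioligand binding on rat brain tissue membranes, run in 96-well format. [3H]prazosin was used for α1 (n = 2) and [3H]CGP-12177 for β1 (n = 2). Ki was calculated by the Cheng–Prusoff equation.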

[22] = biological target: 5-hydroxytryptamine receptor 7 (Homo sapiens, UniProt P34969); experiment: Displacement of [3H]5-CT from human 5HT7b receptor expressed in HEK293 cells after 1 hr; type: cell-based
5-hydroxytryptamine receptor 7, sequence (P34969 whole entry): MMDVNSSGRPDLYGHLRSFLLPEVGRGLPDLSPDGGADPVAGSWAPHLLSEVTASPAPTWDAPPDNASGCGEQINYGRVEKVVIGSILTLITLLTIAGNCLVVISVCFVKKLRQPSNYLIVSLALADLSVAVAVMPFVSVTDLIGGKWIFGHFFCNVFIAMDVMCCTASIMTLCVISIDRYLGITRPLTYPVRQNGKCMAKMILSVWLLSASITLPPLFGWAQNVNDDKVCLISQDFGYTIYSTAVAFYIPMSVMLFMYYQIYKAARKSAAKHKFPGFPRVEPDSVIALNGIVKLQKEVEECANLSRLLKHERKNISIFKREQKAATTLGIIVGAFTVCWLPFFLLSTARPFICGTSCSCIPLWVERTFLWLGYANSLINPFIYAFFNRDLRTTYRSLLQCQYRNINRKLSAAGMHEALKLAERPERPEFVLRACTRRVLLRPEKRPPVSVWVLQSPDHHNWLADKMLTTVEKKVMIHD

[23] = biological target: 5-hydroxytryptamine receptor 6 (Homo sapiens, UniProt P50406); experiment: Displacement of [3H]LSD from human 5HT6 receptor expressed in HEK293 cells after 1 hr; type: cell-based
5-hydroxytryptamine receptor 6, sequence (P50406 whole entry): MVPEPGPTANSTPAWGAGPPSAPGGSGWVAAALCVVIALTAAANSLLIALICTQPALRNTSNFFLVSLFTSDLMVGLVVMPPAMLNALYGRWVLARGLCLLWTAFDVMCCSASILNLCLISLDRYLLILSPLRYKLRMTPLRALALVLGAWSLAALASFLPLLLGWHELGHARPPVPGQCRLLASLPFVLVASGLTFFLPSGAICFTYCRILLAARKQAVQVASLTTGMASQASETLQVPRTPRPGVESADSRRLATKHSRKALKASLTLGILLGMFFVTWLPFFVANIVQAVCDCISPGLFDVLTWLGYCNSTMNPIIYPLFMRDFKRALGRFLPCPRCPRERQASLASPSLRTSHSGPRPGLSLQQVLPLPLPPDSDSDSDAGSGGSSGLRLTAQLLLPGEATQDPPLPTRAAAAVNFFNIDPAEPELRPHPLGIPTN

[24] = biological target: T2, 5-hydroxytryptamine receptor 1A (Homo sapiens, UniProt P08908); experiment: Displacement of [3H]8-OH-DPAT from human 5HT1A receptor expressed in HEK293 cells after 1 hr; type: cell-based
T2 sequence (P08908 whole entry): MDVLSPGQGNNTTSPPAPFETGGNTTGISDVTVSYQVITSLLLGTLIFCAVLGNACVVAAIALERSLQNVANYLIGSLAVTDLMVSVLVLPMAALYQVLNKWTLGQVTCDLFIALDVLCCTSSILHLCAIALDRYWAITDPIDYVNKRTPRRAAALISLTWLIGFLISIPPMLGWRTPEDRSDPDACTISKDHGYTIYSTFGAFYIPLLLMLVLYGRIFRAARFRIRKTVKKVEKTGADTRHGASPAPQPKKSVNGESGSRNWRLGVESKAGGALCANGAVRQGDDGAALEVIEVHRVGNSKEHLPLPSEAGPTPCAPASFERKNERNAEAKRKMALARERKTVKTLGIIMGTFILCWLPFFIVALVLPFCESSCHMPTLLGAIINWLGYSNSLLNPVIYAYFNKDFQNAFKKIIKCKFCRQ

Structure (SMILES) | Ki [21] | Ki [22] | Ki [23] | Ki [24] | Activity (Mus musculus [1]) | Activity (Mus musculus [2]) | Activity (Mus musculus [3]) | Activity (Mus musculus [4]) | Activity (Mus musculus [5]) | Activity (Mus musculus [6]) | Activity (Mus musculus [7]) | Activity (Mus musculus [8]) | Activity (Mus musculus [9]) | Activity (Mus musculus [10]) | Activity (Mus musculus [12]) | other results
COc1ccc2c(=O)c3cc(CN4CCN(c5ccccc5OC)CC4)ccc3oc2c1 [listing 1 of 2 here] |  |  |  |  | inactive | inactive | inactive | inactive | inactive | inactive | inactive | inactive | inactive | inactive | inactive | Activity (Mus musculus [11]): inactive
COc1ccc2c(=O)c3cc(CN4CCN(c5ccccc5OC)CC4)ccc3oc2c1 [listing 2 of 2 here] |  |  |  |  |  |  |  |  |  |  |  |  |  |  |  | Activity (Mus musculus [13]): Non-toxic; Activity (Mus musculus [14]): Non-toxic; Activity (Mus musculus [15]): Non-toxic; Activity (Mus musculus [16]): Non-toxic; Activity (Mus musculus [17]): Non-toxic
COc1ccc2c(=O)c3cc(CN4CCN(Cc5ccccc5)CC4)ccc3oc2c1 |  |  |  |  | inactive | inactive | inactive | inactive | inactive | inactive | inactive | inactive | inactive | Active | inactive | inhibition (Rattus norvegicus [18]): inactive; Activity (Rattus norvegicus [19]): inactive
COc1ccccc1N1CCN(Cc2ccc3oc4ccccc4c(=O)c3c2)CC1.Cl | 3.66 µM | 0.426 µM | 5.94 µM | 0.117 µM |  |  |  |  |  |  |  |  |  |  |  | Ki [20]: > 10 µM
COc1ccc2c(=O)c3cc(CN4CCN(C)CC4)ccc3oc2c1.Cl.Cl | 0.49 µM | 17 µM | 19.1 µM | 15.8 µM |  |  |  |  |  |  |  |  |  |  |  | 
